Screening results (PubChem)
Sampled rows, rich in hits. Any-hit rate of the full collection: about 2%.
M5 ag – agonists of human muscarinic M5 receptor (CHRM5). P08912. 360,000 compounds, 0.19% hits. CHO-K1 hM5 cells, Fluo-8 calcium fluorescence; 0% DMSO wells, 100% maximal acetylcholine response. activation, % at 3 µM;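 active = activation above the run's mean over test compounds plus 3 SD, cut at about 23% in these data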;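 also: signal is peak over basal fluorescence ratio across the kinetic read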
M1 antag – blocks human M1 muscarinic receptor; P11229; CHO-K1 hM1, Fluo-8 calcium fluorescence, ACh EC80 antagonist; inhibition, % at 3 µM; 360,000 compounds, 1.3% hits; AID 588852;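 active = percent inhibition above its own plate's cutoff, namely the mean of that plate's compound wells plus 3 SD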;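 also: peak over basal fluorescence ratio during 140 s after agonist addition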
Target sequence (P11229 whole entry, looked up): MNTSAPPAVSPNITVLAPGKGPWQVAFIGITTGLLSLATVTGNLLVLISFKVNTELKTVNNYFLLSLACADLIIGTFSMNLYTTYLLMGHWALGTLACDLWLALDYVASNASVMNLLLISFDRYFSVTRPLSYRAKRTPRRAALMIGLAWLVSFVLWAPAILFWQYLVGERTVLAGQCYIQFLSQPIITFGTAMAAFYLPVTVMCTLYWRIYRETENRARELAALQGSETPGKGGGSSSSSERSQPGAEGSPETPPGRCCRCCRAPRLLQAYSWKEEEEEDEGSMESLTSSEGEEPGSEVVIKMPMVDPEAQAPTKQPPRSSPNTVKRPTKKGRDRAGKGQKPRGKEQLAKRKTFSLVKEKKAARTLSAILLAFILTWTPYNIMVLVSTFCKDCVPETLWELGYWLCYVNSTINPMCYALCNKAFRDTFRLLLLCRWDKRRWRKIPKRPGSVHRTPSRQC
M1 ag – human M1 muscarinic receptor agonism | P11229 | CHO-K1 hM1, Fluo-8 calcium fluorescence, agonist mode; 0% DMSO, 100% acetylcholine EC100 | activation, % at 3 µM | 360,000 compounds, 0.33% hits | AID 588814;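 active = activation above the run's mean compound activation plus 3 SD, cut at about 16% in these data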;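 also: peak over basal fluorescence ratio within a 140 s kinetic read after compound addition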
CHRM5 antagonist – CHRM5 antagonism in calcium assay; inhibition, % at 3 µM; CHO-hM5 cells, Fluo-8 calcium fluorescence, ACh EC80; P08912; AID 624040; 360,000 compounds, 0.59% hits;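 active = inhibition above a per-plate cutoff, the mean of that plate's test compounds plus 3 SD, cut at about 27% in these data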
M5 PAM – CHRM5 positive allosteric modulation; 360,000 compounds, 0.3% hits; AID 624038; activation, % at 3 µM; CHO-K1 hM5, Fluo-8 calcium, ACh EC20 PAM; 0% = ACh EC20, 100% = ACh EC100;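 active = activation above the run cutoff, the mean activation of all test compounds plus 3 SD, cut at about 18% in these data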
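System: CHO-K1 hM5 cells. Reagent: acetylcholine, EC20 level. Compound dosing: single dose, 3 µM nominal final test concentration. Timing: Post-acetylcholine fluorescence recording 140 s. Detection: Fluo-8 calcium fluorescence. Read-out: % activation, ACh-normalized. Benchmarks: ACh EC20 and EC100 wells. Repeats: singlicate, one well per test compound.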
M1 PAM – human CHRM1 positive allosteric modulation; P11229; CHO-K1 hM1, Fluo-8 calcium fluorescence, ACh EC20; 0% = ACh EC20, 100% = maximal ACh; activation, % at 3 µM; 360,000 compounds, 0.088% hits; in the data active = activation above about 19%, passing the limit was not always enough
A number is an active result; 0 = inactive; - = no result shown.

SMILES | M5 ag | M1 antag | M1 ag | CHRM5 antagonist | M5 PAM | M1 PAM
O=c1c2sccc2n(Cc2cc(=O)n3ccccc3n2)c(=O)n1-c1ccccc1 | 0 | 0 | 0 | 0 | 0 | 0
Clc1ccc(C(c2cccs2)N2CCNCC2)cc1 (centres undefined) | 0 | 45 | 0 | 0 | 0 | 0
CC(C)(C)c1ccc(CC(=O)N2CCC2(C)C(=O)NCc2cccc3ccccc23)cc1 (centres undefined) | 0 | 0 | 0 | 0 | 0 | 0
COc1ccc(CN2CCC(Oc3ccc(C(=O)NCc4ccccn4)cc3)CC2)c(F)c1 | 0 | 71.5 | 0 | 0 | 0 | 0
CSCCC(=O)N(C)CC1CCCN(CCc2cccc(C(F)(F)F)c2)C1 (centres undefined) | 0 | 36.7 | 0 | 0 | 0 | 0
CC1=C2C3OC(=O)C(C)C3CCC2(C)C=CC1=NO (centres undefined) | 0 | 0 | 0 | 0 | 0 | 0
CN(C)CCNC(=S)NC1CCCCC1 | 0 | 0 | 0 | 0 | 0 | 0
O=C(CCc1nc2ccccc2c(=O)[nH]1)NCCN1C(=O)S/C(=C\c2ccc(Cl)cc2Cl)C1=O | 0 | 26 | 0 | 0 | 0 | 0
Cn1cc2cc([N+](=O)[O-])ccc2n1 | 0 | 0 | 23 | 0 | 0 | 0
CCOc1ccccc1NC(=O)CN(c1ccc(C)cc1)S(=O)(=O)c1c(C)n[nH]c1C | 0 | 20.1 | 0 | 0 | 0 | 0
CC1(Oc2cccc(C#N)c2)CCN(Cc2ccccc2OC(F)F)C1 (centres undefined) | 0 | 0 | 0 | 0 | 0 | 0
c1ccc(CN2CCN(CCOCCOc3ccc4c(c3)CCC4)CC2)cc1 | 0 | 29 | 0 | 0 | 0 | 0
Cc1ccc(S(=O)(=O)N2CCC(C(=O)OCC(=O)N3C(C)CCCC3C)CC2)cc1C (centres undefined) | 0 | 0 | 0 | 0 | 0 | 0
COC(=O)c1ccc(CNC(=O)CC[C@H]2O[C@@H](n3cc(C)c(=O)[nH]c3=O)C[C@@H]2O)cc1 | 0 | 0 | 0 | 0 | 0 | 0
O=C(c1cccc(OC2CCN(Cc3cc(F)cc(F)c3)CC2)c1)N1CCCC1 | 0 | 0 | 0 | 0 | 0 | 0
NC(=O)c1ccc(N2CCN(S(=O)(=O)c3ccccc3)CC2)c([N+](=O)[O-])c1 | 0 | 0 | 0 | 29.4 | 0 | 0
CCOC(=O)c1sc(=S)n(-c2cccc(C(F)(F)F)c2)c1SC | 0 | 0 | 0 | 0 | 0 | 0
CCCCn1nnnc1C(c1ccccc1)N1CCN(c2ccc(C)cc2)CC1 (centres undefined) | 0 | - | - | 0 | 0 | -
CCCN1CCN(CCCNC(=O)c2ccc3c(Cl)c4c(nc3c2)CCCC4)CC1 | 0 | 34 | 0 | 0 | 0 | 0
CCOC1CCCc2oc(-c3ccsc3)c(-c3cnc(OC)nc3)c21 (centres undefined) | 0 | - | - | 0 | 0 | -
C#CCOCCOCCOCCNc1nc(N2CCN(C(=O)CCCCCCCCCCNC(=O)[C@H](CCCCN)n3cc(CCCC(=O)O)nn3)CC2)nc(N2CCN(C(=O)CCCCCCCCCCNC(=O)[C@@H]([C@H](C)O)n3cc(C)nn3)CC2)n1 | 0 | 0 | 0 | 0 | 0 | 0
Cn1c(=O)oc2cc(S(=O)(=O)CCC(=O)N3CCN(c4ccccc4F)CC3)ccc21 | 0 | 0 | 0 | 0 | 37 | 0
CC1=C(C(=O)N(C)C)CC(CC(=O)NCCCCc2ccccc2)C(=O)N1CCCN1CCCC1=O (centres undefined) | 0 | 0 | 0 | 0 | 0 | 26.7
CCCNC(=O)C1(C)CCCN(C(=O)COc2ccc(C(C)(C)C)cc2)C1 (centres undefined) | 0 | 0 | 0 | 0 | 0 | 0
Cc1cc(C)n(CC(O)Cn2c3ccccc3c3ccccc32)n1 (centres undefined) | 0 | 0 | 0 | 0 | 0 | 0
SMILES | M5 ag | M1 antag | M1 ag | CHRM5 antagonist | M5 PAM | M1 PAM
CC(C)/C=C/C(=O)N1CCC(N2CCC(C(=O)NCC3CCCO3)CC2)CC1 (centres undefined) | 0 | 0 | 0 | 0 | 0 | 0
Cc1ccc(N(c2ncnc(N)c2[N+](=O)[O-])C2CCCCC2)cc1 | 0 | 49.3 | 0 | 0 | 0 | 0
CCOc1ccccc1-c1ccc2nccn2c1 | 0 | 61 | 0 | 0 | 0 | 0
CCC(=O)N1CCN(c2ccc(NC(=O)c3cc4ccccc4o3)cc2Cl)CC1 | 0 | 17.7 | 0 | 0 | 0 | 0
COC(=O)c1cc(S(=O)(=O)N2CCN(c3ccccc3)CC2)c[nH]1 | 0 | 0 | 0 | 0 | 0 | 0
COc1cccc(-c2oc3c(c2C(=O)OCCN(C)C)C(O)CCC3)c1 (centres undefined) | 0 | - | - | 0 | 0 | -
COc1cc(CN(CCN(C)C)Cc2ccccc2)ccc1OCc1ccccc1 | 0 | 51 | 0 | 0 | 0 | 0
COC(=O)C[C@H]1CC[C@@H](NC(=O)C2CC2)[C@@H](CO)O1 | 0 | - | - | 0 | 0 | -
CCN(CC)C(=O)C1=C(C)N(CCCN2CCCC2=O)C(=O)C(CC(=O)NC2CCCCC2)C1 (centres undefined) | 0 | 0 | 0 | 0 | 0 | 0
O=C(NCc1ccccc1)c1cc(C2CCCN(C(=O)CCCc3ccccc3)C2)on1 (centres undefined) | 0 | 0 | 0 | 0 | 0 | 0
CSc1ccc(CN(C)C(=O)C(Cc2ccccc2)NC(=O)c2ccccc2)cc1 (centres undefined) | 0 | 44 | 0 | 0 | 0 | 0
CCN(CC)CCNC(=O)C1c2ccccc2Oc2ccccc21 | 0 | 92.6 | 0 | 58.7 | 0 | 0
CN(CC(=O)Nc1ccc(F)c(F)c1F)C(=O)CCN1C(=O)C2CC=CCC2C1=O (centres undefined) | 0 | 0 | 0 | 0 | 0 | 0
NN=C1c2ccccc2-c2ccc(N)cc21 | 0 | 0 | 0 | 0 | 0 | 0
Cc1sc2ncnc(N3CCC(C(=O)N(C)CC(=O)Nc4ccccc4Br)CC3)c2c1C | 0 | 35 | 0 | 0 | 0 | 0
COc1ccc(CN(C)C(=O)c2ccc(Oc3ccccc3)cc2)cc1F | 0 | 0 | 0 | 0 | 0 | 0
O=C(C1CCN(c2ncnc3c2nc2n3CCCCC2)CC1)N1CCN(c2ccc(F)cc2)CC1 | 0 | 0 | 30 | 0 | 0 | 0
CC(Nc1nc(-c2cccnc2)nc2ccccc12)c1ccc(F)cc1 (centres undefined) | 0 | 20.7 | 0 | 0 | 0 | 0
COc1ccc(C2c3c(nc[nH]c3=O)Oc3nc[nH]c(=O)c32)cc1 | 0 | 0 | 0 | 0 | 0 | 0
O=C(CN1CCN(c2cnn(-c3ccccc3)c(=O)c2Cl)CC1)NC1CCS(=O)(=O)C1 (centres undefined) | 0 | 0 | 0 | 0 | 0 | 0
CN(C)CC(=O)N1c2ccccc2CCc2ccc(NC(=O)c3ccc(N)cc3)cc21 | 0 | 0 | 0 | 0 | 0 | 0
Cc1ccc(NS(=O)(=O)c2cc([N+](=O)[O-])ccc2NNC(=S)Nc2cc(C)ccc2C)c(C)c1 | 0 | 0 | 0 | 37 | 0 | 0
O=C(O)CCC(=O)NNc1nc2ccccc2nc1-c1ccccc1 | 0 | 0 | 0 | 0 | 19 | 0
Cc1ccc(C(=O)Nc2cccc(-c3ccc(N4CCOCC4)nn3)c2)cc1C | 0 | 0 | 0 | 0 | 0 | 0
CC(C)(C)c1ccc2cc(F)cc(F)c2n1 | 0 | 0 | 0 | 0 | 0 | 0
